Results reported in ChEMBL document CHEMBL1143422, “In vitro selection and characterization of human immunodeficiency virus type 2 with decreased susceptibility to lopinavir” (Antimicrob Agents Chemother, 2007).
pEC50: −log10 of the molar value.

System: Human immunodeficiency virus 2
Test: Antiviral activity against HIV2 MS infected in human MT4 cells assessed as reduction in virus-induced cytopathic effect after 5 days by MTT assay
Format: functional, organism-based
Conditions: Human immunodeficiency virus 2, MT4, 120 h
Summary of the method: (§1)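 MT4 cells were infected 1 h with 50–100 pg RNA virus, washed twice, and exposed in triplicate to half-log PI dilutions (DMSO 1% final) for 5 days at 37°C. Cell viability was read by MTT: 4 h, SDS/HCl lysis overnight, OD at 570/650 nm. Cytopathic-effect reduction was scaled between infected and uninfected controls. EC50 by nonlinear regression, mean of three experiments.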
`Cc1c(O)cccc1C(=O)N[C@@H](CSc1ccccc1)[C@H](O)CN1C[C@H]2CCCC[C@H]2C[C@H]1C(=O)NC(C)(C)C` [NELFINAVIR] gave a pEC50 of 7.32.
For `CC(C)c1nc(CN(C)C(=O)N[C@H](C(=O)N[C@@H](Cc2ccccc2)C[C@H](O)[C@H](Cc2ccccc2)NC(=O)OCc2cncs2)C(C)C)cs1` [RITONAVIR], the pEC50 was 6.46.

System: Human immunodeficiency virus 2
Test: Antiviral activity against HIV2 CBL-23 infected in human PBMC assessed as inhibition of virus production after 5 days by Lenti-RT activity assay
Format: functional, organism-based
Conditions: Human immunodeficiency virus 2, CBL-23, 120 h
Summary of the method: (§2)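 PBMCs were stimulated with PHA (5 μg/ml) for 3 days, then kept in 20% FBS medium with IL-2 (50 U/ml). Cells were infected 1 h with 50–100 pg RNA virus, washed twice, and given half-log PI dilutions (DMSO 1% final) in triplicate. After 5 days at 37°C, supernatant RT was read versus infected control. EC50 by nonlinear regression, mean of three experiments.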
Work on `Cc1c(O)cccc1C(=O)N[C@@H](CSc1ccccc1)[C@H](O)CN1C[C@H]2CCCC[C@H]2C[C@H]1C(=O)NC(C)(C)C` [NELFINAVIR] yielded a pEC50 of 7.08.
Compound `CC(C)c1nc(CN(C)C(=O)N[C@H](C(=O)N[C@@H](Cc2ccccc2)C[C@H](O)[C@H](Cc2ccccc2)NC(=O)OCc2cncs2)C(C)C)cs1` [RITONAVIR] has a pEC50 of 6.29.

System: Human immunodeficiency virus 2
Test: Antiviral activity against HIV2 CDC310319 isolate infected in human PBMC assessed as inhibition of virus production after 5 days by Lenti-RT activity assay
Format: functional, organism-based
Conditions: Human immunodeficiency virus 2, 120 h
Summary of the method: as §2
Work on `Cc1c(O)cccc1C(=O)N[C@@H](CSc1ccccc1)[C@H](O)CN1C[C@H]2CCCC[C@H]2C[C@H]1C(=O)NC(C)(C)C` [NELFINAVIR] yielded a pEC50 of 6.41.
`CC(C)c1nc(CN(C)C(=O)N[C@H](C(=O)N[C@@H](Cc2ccccc2)C[C@H](O)[C@H](Cc2ccccc2)NC(=O)OCc2cncs2)C(C)C)cs1` [RITONAVIR] gave a pEC50 of 6.18.

System: not listed separately
Test: Ratio of EC50 for HIV2 MS to EC50 for HIV1 NL4-3 infected in human MT4 cells
Format: functional
Conditions: not given
For `Cc1c(O)cccc1C(=O)N[C@@H](CSc1ccccc1)[C@H](O)CN1C[C@H]2CCCC[C@H]2C[C@H]1C(=O)NC(C)(C)C` [NELFINAVIR], the “Ratio EC50” value was 2.7.
For `CC(C)c1nc(CN(C)C(=O)N[C@H](C(=O)N[C@@H](Cc2ccccc2)C[C@H](O)[C@H](Cc2ccccc2)NC(=O)OCc2cncs2)C(C)C)cs1` [RITONAVIR], the “Ratio EC50” value was 7.6.

System: not listed separately
Test: Ratio of EC50 for HIV2 CBL-23 infected in human PBMC to EC50 for HIV1 NL4-3 infected in human MT4 cells
Format: functional
Conditions: not given
In the case of `Cc1c(O)cccc1C(=O)N[C@@H](CSc1ccccc1)[C@H](O)CN1C[C@H]2CCCC[C@H]2C[C@H]1C(=O)NC(C)(C)C` [NELFINAVIR], the “Ratio EC50” value was 4.6.
For `CC(C)c1nc(CN(C)C(=O)N[C@H](C(=O)N[C@@H](Cc2ccccc2)C[C@H](O)[C@H](Cc2ccccc2)NC(=O)OCc2cncs2)C(C)C)cs1` [RITONAVIR], the “Ratio EC50” value was 11.2.

System: not listed separately
Test: Ratio of EC50 for HIV2 CDC310319 infected in human PBMC to EC50 for HIV1 NL4-3 infected in human MT4 cells
Format: functional
Conditions: not given
In the case of `Cc1c(O)cccc1C(=O)N[C@@H](CSc1ccccc1)[C@H](O)CN1C[C@H]2CCCC[C@H]2C[C@H]1C(=O)NC(C)(C)C` [NELFINAVIR], the “Ratio EC50” value was 21.6.
In the case of `CC(C)c1nc(CN(C)C(=O)N[C@H](C(=O)N[C@@H](Cc2ccccc2)C[C@H](O)[C@H](Cc2ccccc2)NC(=O)OCc2cncs2)C(C)C)cs1` [RITONAVIR], the “Ratio EC50” value was 14.5.

System: Human immunodeficiency virus 2
Test: Antiviral activity against wild type HIV2 ROD infected in human CEM cells assessed as inhibition of virus production after 7 days by Lenti-RT activity assay
Format: functional, organism-based
Conditions: Human immunodeficiency virus 2, ROD, CCRF-CEM, 168 h
In the case of `Cc1c(O)cccc1C(=O)N[C@@H](CSc1ccccc1)[C@H](O)CN1C[C@H]2CCCC[C@H]2C[C@H]1C(=O)NC(C)(C)C` [NELFINAVIR], the pEC50 was 6.55.
Work on `CC(C)c1nc(CN(C)C(=O)N[C@H](C(=O)N[C@@H](Cc2ccccc2)C[C@H](O)[C@H](Cc2ccccc2)NC(=O)OCc2cncs2)C(C)C)cs1` [RITONAVIR] yielded a pEC50 of 6.38.

System: Human immunodeficiency virus 2
Test: Antiviral activity against HIV2 ROD with protease G17N mutation infected in human CEM cells assessed as inhibition of virus production after 7 days by Lenti-RT activity assay
Format: functional, organism-based
Conditions: Human immunodeficiency virus 2, ROD, CCRF-CEM, 168 h
Summary of the method: (§3)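 Protease mutant clones of HIV-2ROD came from site-directed mutagenesis of pSL-3, with stocks made by 293T transfection. CEM174 cells were infected with 100 pg RT of virus for 2 h at 37°C, washed, and seeded at 2 × 10^5 cells/ml. PI was added as 1:4 serial dilutions, 1% DMSO final, and incubated 7 days. Supernatant RT was read, in triplicate. EC50 came from nonlinear regression, and fold-change is mutant EC50 divided by HIV-2ROD EC50.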
Work on `Cc1c(O)cccc1C(=O)N[C@@H](CSc1ccccc1)[C@H](O)CN1C[C@H]2CCCC[C@H]2C[C@H]1C(=O)NC(C)(C)C` [NELFINAVIR] yielded a pEC50 of 6.70.
`CC(C)c1nc(CN(C)C(=O)N[C@H](C(=O)N[C@@H](Cc2ccccc2)C[C@H](O)[C@H](Cc2ccccc2)NC(=O)OCc2cncs2)C(C)C)cs1` [RITONAVIR] showed a pEC50 of 6.51.

System: Human immunodeficiency virus 2
Test: Antiviral activity against HIV2 ROD with protease V47A mutation infected in human CEM cells assessed as inhibition of virus production after 7 days by Lenti-RT activity assay
Format: functional, organism-based
Conditions: Human immunodeficiency virus 2, ROD, CCRF-CEM, 168 h
Summary of the method: as §3
With `Cc1c(O)cccc1C(=O)N[C@@H](CSc1ccccc1)[C@H](O)CN1C[C@H]2CCCC[C@H]2C[C@H]1C(=O)NC(C)(C)C` [NELFINAVIR] the pEC50 was 6.75.
For `CC(C)c1nc(CN(C)C(=O)N[C@H](C(=O)N[C@@H](Cc2ccccc2)C[C@H](O)[C@H](Cc2ccccc2)NC(=O)OCc2cncs2)C(C)C)cs1` [RITONAVIR], the pEC50 was 6.94.

System: Human immunodeficiency virus 2
Test: Antiviral activity against HIV2 ROD with protease G17N/V47A mutation infected in human CEM cells assessed as inhibition of virus production after 7 days by Lenti-RT activity assay
Format: functional, organism-based
Conditions: Human immunodeficiency virus 2, ROD, CCRF-CEM, 168 h
Summary of the method: as §3
In the case of `Cc1c(O)cccc1C(=O)N[C@@H](CSc1ccccc1)[C@H](O)CN1C[C@H]2CCCC[C@H]2C[C@H]1C(=O)NC(C)(C)C` [NELFINAVIR], the pEC50 was 7.00.
With `CC(C)c1nc(CN(C)C(=O)N[C@H](C(=O)N[C@@H](Cc2ccccc2)C[C@H](O)[C@H](Cc2ccccc2)NC(=O)OCc2cncs2)C(C)C)cs1` [RITONAVIR] the pEC50 was 7.08.

System: Human immunodeficiency virus 2
Test: Ratio of EC50 for HIV2 ROD with protease G17N mutation to EC50 for wild type HIV2 ROD
Format: functional
Conditions: not given
Summary of the method: as §3
With `Cc1c(O)cccc1C(=O)N[C@@H](CSc1ccccc1)[C@H](O)CN1C[C@H]2CCCC[C@H]2C[C@H]1C(=O)NC(C)(C)C` [NELFINAVIR] the “Ratio EC50” value was 0.7.
With `CC(C)c1nc(CN(C)C(=O)N[C@H](C(=O)N[C@@H](Cc2ccccc2)C[C@H](O)[C@H](Cc2ccccc2)NC(=O)OCc2cncs2)C(C)C)cs1` [RITONAVIR] the “Ratio EC50” value was 0.7.

System: Human immunodeficiency virus 2
Test: Ratio of EC50 for HIV2 ROD with protease V47A mutation to EC50 for wild type HIV2 ROD
Format: functional
Conditions: not given
Summary of the method: as §3
With `Cc1c(O)cccc1C(=O)N[C@@H](CSc1ccccc1)[C@H](O)CN1C[C@H]2CCCC[C@H]2C[C@H]1C(=O)NC(C)(C)C` [NELFINAVIR] the “Ratio EC50” value was 0.6.
In the case of `CC(C)c1nc(CN(C)C(=O)N[C@H](C(=O)N[C@@H](Cc2ccccc2)C[C@H](O)[C@H](Cc2ccccc2)NC(=O)OCc2cncs2)C(C)C)cs1` [RITONAVIR], the “Ratio EC50” value was 0.3.

System: Human immunodeficiency virus 2
Test: Ratio of EC50 for HIV2 ROD with protease G17N/V47A mutation to EC50 for wild type HIV2 ROD
Format: functional
Conditions: not given
Summary of the method: as §3
For `Cc1c(O)cccc1C(=O)N[C@@H](CSc1ccccc1)[C@H](O)CN1C[C@H]2CCCC[C@H]2C[C@H]1C(=O)NC(C)(C)C` [NELFINAVIR], the “Ratio EC50” value was 0.4.
In the case of `CC(C)c1nc(CN(C)C(=O)N[C@H](C(=O)N[C@@H](Cc2ccccc2)C[C@H](O)[C@H](Cc2ccccc2)NC(=O)OCc2cncs2)C(C)C)cs1` [RITONAVIR], the “Ratio EC50” value was 0.2.

System: Human immunodeficiency virus 1
Test: Antiviral activity against HIV1 in presence of 50% human serum
Format: functional, organism-based
Conditions: not given
Compound `CC(C)c1nc(CN(C)C(=O)N[C@H](C(=O)N[C@@H](Cc2ccccc2)C[C@H](O)[C@H](Cc2ccccc2)NC(=O)OCc2cncs2)C(C)C)cs1` [RITONAVIR] has a pEC50 of 7.00.

System: Human immunodeficiency virus 1
Test: Antiviral activity against HIV1 NL4-3 infected in human MT4 cells assessed as reduction in virus-induced cytopathic effect after 5 days by MTT assay
Format: functional, organism-based
Conditions: Human immunodeficiency virus 1, NL4-3, MT4, 120 h
Summary of the method: as §1
Work on `Cc1c(O)cccc1C(=O)N[C@@H](CSc1ccccc1)[C@H](O)CN1C[C@H]2CCCC[C@H]2C[C@H]1C(=O)NC(C)(C)C` [NELFINAVIR] yielded a pEC50 of 7.74.
Work on `CC(C)c1nc(CN(C)C(=O)N[C@H](C(=O)N[C@@H](Cc2ccccc2)C[C@H](O)[C@H](Cc2ccccc2)NC(=O)OCc2cncs2)C(C)C)cs1` [RITONAVIR] yielded a pEC50 of 7.34.
